Each block holds one compound with its values, some of them ahead of it.
Legend:
Cavia porcellus [1] = experiment: Ex vivo inhibition of ADP induced guinea pig platelet aggregation following 0.08 mmol/kg administration.; assay type: functional
Summary of the method: (§1)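 Fasted male rats (~200 g) or guinea pigs (~300 g), n=5-10, dosed orally (5 mL/kg) in 1% methylcellulose; methylcellulose alone as control. Killed with CO2 after 2 h. Vena cava blood citrated (102 mM rat, 129 mM guinea pig); PRP adjusted to 800000/µL (rat) or 500000/µL (guinea pig). EC25 for first-phase ADP aggregation (max 8 µM) interpolated from two 2-fold-spaced ADP levels. Dose ratio = treated/control mean EC25; Student's t-test. Some groups tested as pooled PRP.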

Cavia porcellus [2] = experiment: Ex vivo inhibition of collagen induced guinea pig platelet aggregation following 0.08 mmol/kg administration.; assay type: functional
Summary of the method: (§2)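 Male rats (~200 g) or guinea pigs (~300 g), overnight fasted, n=5-10, received compound orally in 1% methylcellulose (5 mL/kg); vehicle-only controls. After 2 h, CO2 kill and vena cava blood into citrate (102 mM rat, 129 mM guinea pig). PRP set to 800000/µL (rat) or 500000/µL (guinea pig). Collagen EC50 (response of 50 mm; max 50 µg/mL) interpolated from a log plot. Dose ratio = treated/control mean EC50; t-test. Pooled PRP sometimes used.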

Homo sapiens [3] = organism: Homo sapiens; experiment: In vitro inhibitory activity against human platelet aggregation in the presence of Adenosine diphosphate; assay type: functional
Summary of the method: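 Human citrated PRP, platelet count adjusted to 350000/µL with autologous platelet-poor plasma. 90 µL PRP preincubated 3 min at 37 °C with compound or saline (DMF vehicle where needed), stirred at 1100 rpm. ADP chosen per preparation to give a clear first-phase response (typically 1 µM). Photometric read-out: maximum rise in light transmission within 1 min. IC50 determined.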

Homo sapiens [4] = organism: Homo sapiens; experiment: (§3) In vitro inhibitory activity against human platelet aggregation in the presence of collagen; assay type: functional, organism-based
Rattus norvegicus [5] = experiment: The compound was tested ex vivo at a dose of 0.08 mmol/kg for ADP induced platelet aggregation in rat; assay type: functional; summary of the method: as §1
Rattus norvegicus [6] = experiment: The compound was tested ex vivo at a dose of 0.08 mmol/kg for collagen induced platelet aggregation in rat; assay type: functional; summary of the method: as §2
Cavia porcellus [7] = experiment: The compound was tested ex vivo at a dose of 0.04 mmol/kg for ADP induced platelet aggregation in guinea pig; assay type: functional; summary of the method: as §1
Cavia porcellus [8] = experiment: The compound was tested ex vivo at a dose of 0.04 mmol/kg for collagen induced platelet aggregation in guinea pig; assay type: functional; summary of the method: as §2
Homo sapiens [9] = organism: Homo sapiens; experiment: as §3; assay type: functional
Summary of the method: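 Aggregation measured photometrically in human citrated PRP (350000 platelets/µL, stirred at 1100 rpm). Compound or saline preincubated 3 min at 37 °C. Collagen at a just-maximal level chosen for each sample (typically 0.7-1.4 µg/mL). Maximum increase in light transmission measured. IC50 = concentration giving 50% inhibition.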

Rattus norvegicus [10] = experiment: The compound was tested ex vivo at a dose of 0.3 mmol/kg for collagen induced platelet aggregation in rat; assay type: functional; summary of the method: as §2
Rattus norvegicus [11] = experiment: The compound was tested ex vivo at a dose of 0.15 mmol/kg for ADP induced platelet aggregation in rat; assay type: functional; summary of the method: as §1
Rattus norvegicus [12] = experiment: The compound was tested ex vivo at a dose of 0.15 mmol/kg for collagen induced platelet aggregation in rat; assay type: functional; summary of the method: as §2
Rattus norvegicus [13] = experiment: The compound was tested ex vivo at a dose of 0.3 mmol/kg for ADP induced platelet aggregation in rat; assay type: functional; summary of the method: as §1
Cavia porcellus [14] = experiment: The compound was tested ex vivo at a dose of 0.15 mmol/kg for ADP induced platelet aggregation in guinea pig; assay type: functional; summary of the method: as §1
Cavia porcellus [15] = experiment: The compound was tested ex vivo at a dose of 0.15 mmol/kg for collagen induced platelet aggregation in guinea pig; assay type: functional; summary of the method: as §2
Cavia porcellus [16] = experiment: The compound was tested ex vivo at a dose of 0.08 mmol/kg or collagen induced platelet aggregation in guinea pig; assay type: functional; summary of the method: as §2
Cavia porcellus [17] = experiment: The compound was tested ex vivo at a dose of 0.08 mmol/kg for ADP induced platelet aggregation in guinea pig; assay type: functional; summary of the method: as §1
Cavia porcellus [18] = experiment: The compound was tested ex vivo at a dose of 0.08 mmol/kg for collagen induced platelet aggregation in guinea pig; assay type: functional; summary of the method: as §2
Cavia porcellus [19] = experiment: The compound was tested ex vivo fat a dose of 0.15 mmol/kg for collagen induced platelet aggregation in guinea pig; assay type: functional; summary of the method: as §2
Rattus norvegicus [20] = experiment: The compound was tested at a dose of 0.15 mmol/kg ex vivo for collagen induced platelet aggregation in rat; assay type: functional; summary of the method: as §2
Rattus norvegicus [21] = experiment: The compound was tested ex vivo at a dose of 0.15 mmol/kg for ADP induced platelet aggregation in rat
Cavia porcellus [22] = experiment: The compound was tested at a dose of 0.08 mmol/kg ex vivo for collagen induced platelet aggregation in guinea pig; assay type: functional; summary of the method: as §2

SMILES: O=c1c2ccccc2sn1CCCCN1CC2CCC(CC2)C1
- Activity (Cavia porcellus [1]): 1.6
- Activity (Cavia porcellus [2]): 4.1

SMILES: COc1cc2sn(CCCCN3CC4CCC(CC4)C3)c(=O)c2cc1OC
- Activity (Cavia porcellus [1]): 2.6
- Activity (Cavia porcellus [2]): 5.4
- IC50 (Homo sapiens [3]): 99 µM
- IC50 (Homo sapiens [4]): 16 µM
- Activity (Rattus norvegicus [5]): 1.4
- Activity (Rattus norvegicus [6]): 2.4

- Dose ratio (treated/control collagen EC50) (Cavia porcellus [8]): 1.6
SMILES: Cc1cc(C)c2c(=O)n(CCc3ccccn3)sc2c1
- Activity (Cavia porcellus [7]): 1

- IC50 (Homo sapiens [3]): 20 µM
- IC50 (Homo sapiens [9]): 12 µM
SMILES: O=c1c2ccccc2sn1CCc1ccccn1
- Activity (Rattus norvegicus [10]): 0.7

- IC50 (Homo sapiens [9]): 17 µM
SMILES: O=c1c2ccccc2sn1CCCN1CCCCC1
- Activity (Cavia porcellus [1]): 3.7
- Activity (Cavia porcellus [2]): >26
- Activity (Rattus norvegicus [5]): 1
- Activity (Rattus norvegicus [6]): 2.4

SMILES: COc1cc2sn(CCCN3CC4CCC(CC4)C3)c(=O)c2cc1OC
- Activity (Cavia porcellus [1]): 0.9
- Activity (Cavia porcellus [2]): 1.6

SMILES: O=c1c2ccccc2sn1CCCCCN1CCCCC1
- Activity (Cavia porcellus [1]): 1.3
- Activity (Cavia porcellus [2]): 1.1

SMILES: CCN(CC)CCn1sc2cc(Cl)c(Cl)cc2c1=O
- Activity (Rattus norvegicus [11]): 0.8
- Activity (Rattus norvegicus [12]): 2.1
- Activity (Rattus norvegicus [13]): 1.2
- Activity (Rattus norvegicus [10]): 6.5

SMILES: O=c1c2ccccc2sn1CCCCN1CCOCC1
- Activity (Cavia porcellus [1]): 1.1
- Activity (Cavia porcellus [2]): 2.4

- collagen EC50 dose ratio (treated/control) (Cavia porcellus [15]): 1.5
SMILES: COc1cc2sn(CCc3ccccn3)c(=O)c2cc1OC
- Activity (Cavia porcellus [14]): 1.1
- Activity (Rattus norvegicus [11]): 1.8
- Activity (Rattus norvegicus [12]): 2.8

- collagen EC50 dose ratio (treated/control) (Cavia porcellus [15]): 7.3
SMILES: COc1cc2sn(CCN3CCCCC3)c(=O)c2cc1OC
- Activity (Cavia porcellus [14]): 1.9
- Activity (Rattus norvegicus [11]): 1.1
- Activity (Rattus norvegicus [12]): 2.2

SMILES: O=c1c2ccccc2sn1CCCCCN1CC2CCC(CC2)C1
- Activity (Cavia porcellus [1]): 1.2
- Activity (Cavia porcellus [16]): 2.8

SMILES: Cc1cc(C)c2c(=O)n(CCN3CCCC3)sc2c1
- Activity (Cavia porcellus [17]): > 32
- Activity (Cavia porcellus [18]): > 23
- Activity (Cavia porcellus [1]): >32
- Activity (Cavia porcellus [2]): >23

SMILES: O=c1c2cc(Cl)c(Cl)cc2sn1CCN1CCCCC1
- Activity (Rattus norvegicus [11]): 1.2
- Activity (Rattus norvegicus [12]): 1.5

SMILES: COc1cc2sn(CCCCN3CCCCC3)c(=O)c2cc1OC
- Activity (Cavia porcellus [1]): 1.1
- Activity (Cavia porcellus [2]): 1.6

- Dose ratio (treated/control collagen EC50) (Cavia porcellus [8]): 1.1
SMILES: Cc1cc(C)c2c(=O)n(CCCCN3CC4CCC(CC4)C3)sc2c1
- Activity (Cavia porcellus [7]): 0.8

- IC50 (Homo sapiens [3]): > 200 µM
- IC50 (Homo sapiens [9]): 34 µM
SMILES: O=c1[nH]sc2ccccc12
- Activity (Rattus norvegicus [10]): 1

- Dose ratio (treated/control collagen EC50) (Cavia porcellus [8]): >17
SMILES: CCN(CC)CCn1sc2cc(C)cc(C)c2c1=O
- Activity (Cavia porcellus [7]): 2.2

- collagen EC50 dose ratio (treated/control) (Cavia porcellus [15]): 0.8
SMILES: Cc1cc2sn(CCc3ccccn3)c(=O)c2cc1C
- Activity (Cavia porcellus [14]): 0.9

SMILES: O=c1c2ccccc2sn1CCN1CC2CCC(CC2)C1
- Activity (Cavia porcellus [19]): 1.7
- Activity (Cavia porcellus [14]): 1.1
- Activity (Rattus norvegicus [11]): 1.6
- Activity (Rattus norvegicus [12]): 2.2

SMILES: Cc1cc2sn(CCN3CC4CCC(CC4)C3)c(=O)c2cc1C
- Activity (Rattus norvegicus [11]): 1.3
- Activity (Rattus norvegicus [20]): 1
- Activity (Cavia porcellus [15]): 0.7
- Activity (Rattus norvegicus [21]): 1

SMILES: O=c1c2ccccc2sn1CCN1CCOCC1
- Activity (Rattus norvegicus [11]): 1
- Activity (Rattus norvegicus [12]): 1

SMILES: O=c1c2ccccc2sn1CCCN1CCOCC1
- Activity (Cavia porcellus [1]): 1.3
- Activity (Cavia porcellus [2]): 2.5

SMILES: Cc1cc(C)c2c(=O)n(CCCN3CCCCC3)sc2c1
- Activity (Cavia porcellus [22]): 6.7
- Activity (Cavia porcellus [1]): 1.4

SMILES: Cc1cc2sn(CCN3CCCC3)c(=O)c2cc1C
- Activity (Cavia porcellus [14]): 1.9
- Activity (Rattus norvegicus [11]): 1.4
- Activity (Rattus norvegicus [12]): 2.7
- Activity (Cavia porcellus [15]): > 10

SMILES: O=c1c2ccccc2sn1-c1ccccc1
- Activity (Rattus norvegicus [11]): 0.9
- Activity (Rattus norvegicus [12]): 1.1

Reference: ChEMBL document CHEMBL1122845, “Inhibitors of blood platelet aggregation. Effects of some 1,2-benzisothiazol-3-ones on platelet responsiveness to adenosine diphosphate and collagen” (J Med Chem, 1985)
